Assay results pooled from the literature.
Each line is one published result; the experiments were not run side by side.
Target: Mitogen-activated protein kinase kinase kinase 3 (MAP3K3, Homo sapiens, UniProt Q99759)
One construct used (Q99759 1-626): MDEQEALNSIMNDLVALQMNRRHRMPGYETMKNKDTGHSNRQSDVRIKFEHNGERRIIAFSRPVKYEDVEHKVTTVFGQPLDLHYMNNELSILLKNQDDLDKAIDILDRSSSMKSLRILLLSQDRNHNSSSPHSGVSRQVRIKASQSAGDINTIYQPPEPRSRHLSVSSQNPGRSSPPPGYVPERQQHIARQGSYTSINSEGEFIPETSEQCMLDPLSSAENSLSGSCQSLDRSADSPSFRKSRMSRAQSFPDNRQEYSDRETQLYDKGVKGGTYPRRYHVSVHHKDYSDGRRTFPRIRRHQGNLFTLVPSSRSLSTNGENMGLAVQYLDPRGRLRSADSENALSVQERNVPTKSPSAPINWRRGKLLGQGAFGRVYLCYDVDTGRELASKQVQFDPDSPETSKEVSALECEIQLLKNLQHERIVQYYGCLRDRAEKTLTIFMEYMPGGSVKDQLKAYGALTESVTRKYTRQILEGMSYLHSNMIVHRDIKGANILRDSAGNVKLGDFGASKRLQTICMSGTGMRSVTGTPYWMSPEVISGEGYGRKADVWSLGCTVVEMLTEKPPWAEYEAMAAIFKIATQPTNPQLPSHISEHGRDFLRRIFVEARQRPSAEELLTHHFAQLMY

| SMILES | read-out | method | concentration | remaining binding [%] |
| --- | --- | --- | --- | --- |
| Nc1c(C(=O)NCc2ccc(C(=O)NCCCC3CCCCC3)cc2)cnn1-c1ccccc1 | cell-free assay | competition with immobilised ligand | 0.1 µM | 100 |
| CN(C)c1ncc(F)c(-c2cnn3ncccc23)n1 | binding |  | 1 µM | 90 |
| O=C(c1ccc(Nc2ncc(Cl)c(-c3cc4ccccc4s3)n2)cc1)N1CCC(N2CCCC2)CC1 | binding | competition with immobilised ligand | 1 µM | 34 |
| Cc1c(NC(=O)c2cc(C(N)=O)nc3cc(F)ccc23)c(C(F)(F)F)nn1Cc1ccc(C(C)(C)C)cc1 | cell-free assay | competition with immobilised ligand | 1 µM | 100 |
| COc1ccnn2ncc(-c3ccnc(N(C)C)n3)c12 | binding |  | 1 µM | 72 |
| COc1cnc(Nc2cccc(S(N)(=O)=O)c2)nc1N1CCN(c2ccccc2)CC1 | binding | competition with immobilised ligand | 1 µM | 82 |
| C[C@@H](c1ccc(-n2cnc3c(N)ncnc32)cc1)N1CCc2nn(C)c(Cc3ccccc3)c2C1=O | binding | competition with immobilised ligand | 0.1 µM | 79 |
| C[C@@H]1CN(c2cc(-c3nn(C)c4ccc(OC5(C)CC5)cc34)ncn2)C[C@H](C)O1 | cell-free assay | competition with immobilised ligand | 1 µM | 90 |
| O=C(NCCCN1CCOCC1)c1ccc(Nc2nccc(-c3cc4ccccc4s3)n2)cc1 | binding | competition with immobilised ligand | 1 µM | 65 |
| CN(C)c1nccc(-c2cnn3ncccc23)n1 | binding |  | 1 µM | 100 |
| O=C(N1CCS(=O)(=O)CC1)N1C[C@H](c2ccc(OC(F)(F)F)cc2)C[C@H](c2nc(C3CC3)no2)C1 | cell-free assay | competition with immobilised ligand | 1 µM | 100 |
| CN(c1nccc(-c2cnn3ncccc23)n1)C1CC1 | binding |  | 1 µM | 100 |
| CN1CCN(c2cnc3c(C4CCN(C(=O)c5ccc(OC(F)(F)F)cc5N)CC4)ncnc3c2)CC1 | cell-free assay | competition with immobilised ligand | 1 µM | 94 |
| Nc1ncc2c(n1)-c1c([nH]c3ccc(C#CC4CC4)cc13)CCCC2 | binding | competition with immobilised ligand | 1 µM | 89 |
| O=C(Nc1cccnn1)N1CC(C/C=C/c2cncc(Oc3ccc(C(F)(F)F)cn3)n2)C1 | cell-free assay | competition with immobilised ligand | 1 µM | 79 |
| C[C@H]1CCN(c2nccc(-c3cnn4ncccc34)n2)C1 | binding |  | 1 µM | 59 |
| O=C(NCCCN1CCOCC1)c1ccc(Nc2ncc(Cl)c(-c3ccc(Cl)s3)n2)cc1 | binding | competition with immobilised ligand | 1 µM | 3.6 |
| N[C@H]1CCN(c2nccc(-c3cnn4ncccc34)n2)C1 | binding |  | 1 µM | 100 |
| O=C(O)[C@H]1[C@H](Cn2nnc3ccccc3c2=O)CC[C@@H]1C(=O)c1ccc(OCCC2CCOCC2)cc1 | cell-free assay | competition with immobilised ligand | 1 µM | 100 |
| F[C@@H]1CCN(c2nccc(-c3cnn4ncccc34)n2)C1 | binding |  | 1 µM | 100 |
| CNC(=O)[C@@H]1CC[C@@H](n2c(-c3ccc4cnccc4c3)nc3ccc(C(=O)NCc4cccc(C(N)=O)c4)cc32)C1 | binding | competition with immobilised ligand | 1 µM | 100 |
| O=C(NCC1CCOCC1)c1n[nH]cc1NC(=O)c1c(F)cccc1F | binding | competition with immobilised ligand | 1 µM | 96 |
